In ChEMBL document CHEMBL2412990, “Synthesis and pharmacological evaluation of new N-phenylpiperazine derivatives designed as homologues of the antipsychotic lead compound LASSBio-579” (Eur J Med Chem, 2013):

What was measured:
[1] = molecular target: T1, 5-hydroxytryptamine receptor 2C (Homo sapiens, UniProt P28335); test: Displacement of [3H]-mesulergine from human 5HT2C receptor after 60 mins by liquid scintillation counting
T1 sequence (P28335 whole entry): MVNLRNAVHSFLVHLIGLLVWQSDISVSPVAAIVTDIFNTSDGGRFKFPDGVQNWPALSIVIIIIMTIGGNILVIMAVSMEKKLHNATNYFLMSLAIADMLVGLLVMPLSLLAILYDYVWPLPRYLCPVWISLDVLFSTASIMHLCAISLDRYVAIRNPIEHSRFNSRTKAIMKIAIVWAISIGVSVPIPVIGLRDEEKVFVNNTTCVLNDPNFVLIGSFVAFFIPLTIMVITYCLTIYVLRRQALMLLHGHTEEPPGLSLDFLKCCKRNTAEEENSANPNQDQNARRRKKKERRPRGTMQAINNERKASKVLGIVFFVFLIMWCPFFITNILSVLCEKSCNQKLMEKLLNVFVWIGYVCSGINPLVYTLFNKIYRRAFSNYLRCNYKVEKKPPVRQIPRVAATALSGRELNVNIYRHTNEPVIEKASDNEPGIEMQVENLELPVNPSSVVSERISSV

[2] = molecular target: Muscarinic acetylcholine receptor (Rattus norvegicus) (UniProt P08482+P08483+P08485+P08911+P10980); test: Displacement of [3H]-QNB from muscarinic receptor in rat brain cortical membranes at 30 uM after 60 mins by liquid scintillation counting; format: cell membranes; details: Membrane
Outline: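 Cortical membranes, 150 µg protein, with 0.1 nM [3H]-QNB in 50 mM Tris-HCl pH 7.4 at room temperature for 60 min. Non-specific binding was defined with atropine sulfate. Samples were diluted with cold 5 mM Tris-HCl, vacuum-filtered on glass fibre filters and counted by liquid scintillation.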

[3] = molecular target: T2, Alpha-1B adrenergic receptor (Rattus norvegicus, UniProt P15823); test: Displacement of [3H]-[…] from alpha1B adrenoreceptor in rat liver membranes after 45 mins by liquid scintillation counting; format: cell membranes, Membrane
T2 sequence (P15823 whole entry): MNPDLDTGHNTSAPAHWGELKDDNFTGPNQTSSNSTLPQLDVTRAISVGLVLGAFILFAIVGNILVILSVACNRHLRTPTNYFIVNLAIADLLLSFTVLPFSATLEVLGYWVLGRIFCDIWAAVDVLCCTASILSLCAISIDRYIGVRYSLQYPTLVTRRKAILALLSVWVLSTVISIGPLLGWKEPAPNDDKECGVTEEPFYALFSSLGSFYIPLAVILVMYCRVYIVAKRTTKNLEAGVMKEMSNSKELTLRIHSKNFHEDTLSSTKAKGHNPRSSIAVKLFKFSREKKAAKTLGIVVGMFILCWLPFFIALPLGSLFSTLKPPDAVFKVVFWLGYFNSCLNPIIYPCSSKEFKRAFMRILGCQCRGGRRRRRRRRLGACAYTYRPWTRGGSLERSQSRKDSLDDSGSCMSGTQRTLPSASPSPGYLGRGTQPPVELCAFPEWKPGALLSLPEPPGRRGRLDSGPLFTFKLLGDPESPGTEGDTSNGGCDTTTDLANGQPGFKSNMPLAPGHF

[4] = molecular target: 5-hydroxytryptamine receptor 2A (Rattus norvegicus, UniProt P14842); test: Displacement of [3H]-ketanserin from 5HT2A receptor in rat brain cortical membranes after 15 mins by liquid scintillation counting; format: cell membranes, Membrane
[5] = molecular target: T3, Adrenergic receptor alpha-2 (Rattus norvegicus, UniProt P22086+P19328+P22909); test: Displacement of [3H]-RX821002 from alpha2 adrenoreceptor in rat brain cortical membranes after 45 mins by liquid scintillation counting; format: cell membranes, Membrane
T3 sequence (P22086 whole entry): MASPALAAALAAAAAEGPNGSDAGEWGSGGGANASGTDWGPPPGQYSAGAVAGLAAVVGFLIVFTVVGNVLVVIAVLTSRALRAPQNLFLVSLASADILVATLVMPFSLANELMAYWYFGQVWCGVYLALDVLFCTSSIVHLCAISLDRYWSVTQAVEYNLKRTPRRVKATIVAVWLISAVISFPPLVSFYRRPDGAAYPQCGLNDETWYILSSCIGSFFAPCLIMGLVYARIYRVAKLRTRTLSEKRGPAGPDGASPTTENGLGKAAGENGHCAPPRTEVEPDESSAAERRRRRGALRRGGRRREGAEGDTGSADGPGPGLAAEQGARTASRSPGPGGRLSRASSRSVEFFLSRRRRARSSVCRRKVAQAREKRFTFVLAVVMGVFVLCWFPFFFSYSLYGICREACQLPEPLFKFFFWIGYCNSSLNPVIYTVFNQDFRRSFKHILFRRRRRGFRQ
T3 sequence (P19328 whole entry): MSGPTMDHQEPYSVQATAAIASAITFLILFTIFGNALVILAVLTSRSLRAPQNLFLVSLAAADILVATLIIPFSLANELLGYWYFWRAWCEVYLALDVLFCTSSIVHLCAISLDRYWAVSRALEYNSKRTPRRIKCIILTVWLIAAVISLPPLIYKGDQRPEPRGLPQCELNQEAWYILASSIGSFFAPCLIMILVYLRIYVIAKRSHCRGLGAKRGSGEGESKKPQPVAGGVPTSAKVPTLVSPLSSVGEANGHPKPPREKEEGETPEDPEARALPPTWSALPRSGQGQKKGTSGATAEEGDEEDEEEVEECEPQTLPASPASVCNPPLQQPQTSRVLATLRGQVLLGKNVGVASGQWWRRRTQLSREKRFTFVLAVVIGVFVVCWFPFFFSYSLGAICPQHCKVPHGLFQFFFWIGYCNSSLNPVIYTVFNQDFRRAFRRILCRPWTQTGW
T3 sequence (P22909 whole entry): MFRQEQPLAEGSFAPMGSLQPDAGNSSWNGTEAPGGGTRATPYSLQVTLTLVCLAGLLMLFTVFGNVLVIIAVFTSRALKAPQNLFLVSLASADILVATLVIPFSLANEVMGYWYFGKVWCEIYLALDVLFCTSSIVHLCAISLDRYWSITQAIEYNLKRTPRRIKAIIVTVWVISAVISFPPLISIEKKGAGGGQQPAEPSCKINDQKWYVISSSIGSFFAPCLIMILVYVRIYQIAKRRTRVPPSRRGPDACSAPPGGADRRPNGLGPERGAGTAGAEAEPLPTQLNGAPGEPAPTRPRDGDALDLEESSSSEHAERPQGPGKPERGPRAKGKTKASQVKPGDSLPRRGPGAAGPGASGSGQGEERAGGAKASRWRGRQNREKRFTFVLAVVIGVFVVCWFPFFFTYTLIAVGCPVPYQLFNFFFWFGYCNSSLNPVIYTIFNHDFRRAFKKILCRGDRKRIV

Chain of 5-hydroxytryptamine receptor 2A (P14842 whole entry): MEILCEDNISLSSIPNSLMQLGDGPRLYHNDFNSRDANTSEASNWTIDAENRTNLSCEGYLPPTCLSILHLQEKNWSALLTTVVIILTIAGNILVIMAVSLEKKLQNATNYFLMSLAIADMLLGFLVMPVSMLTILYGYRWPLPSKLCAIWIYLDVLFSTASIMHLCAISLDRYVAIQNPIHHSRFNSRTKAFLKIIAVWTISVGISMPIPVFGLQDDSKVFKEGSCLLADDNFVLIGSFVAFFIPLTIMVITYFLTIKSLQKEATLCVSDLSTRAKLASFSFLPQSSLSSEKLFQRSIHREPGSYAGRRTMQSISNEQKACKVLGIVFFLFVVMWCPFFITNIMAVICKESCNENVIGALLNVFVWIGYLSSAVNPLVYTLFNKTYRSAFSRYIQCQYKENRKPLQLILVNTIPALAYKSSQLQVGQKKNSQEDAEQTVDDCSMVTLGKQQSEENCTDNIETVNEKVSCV

Ki [1] [nM] | inhibition [2] [%] | Ki [3] [nM] | Ki [4] [nM] | Ki [5] [nM] | SMILES
7800 | 26 | 380 | 950 | 1400 | Clc1ccc(-n2cc(CCCCCN3CCN(c4ccccc4)CC3)cn2)cc1
5900 | 2 | 570 | 650 | 610 | Clc1ccc(-n2cc(CCCCN3CCN(c4ccccc4)CC3)cn2)cc1
5100 | 39 | 700 | 600 | 1600 | Clc1ccc(-n2cc(CCCN3CCN(c4ccccc4)CC3)cn2)cc1
8630 | 22 | 2600 | 6910 | 2500 | Clc1ccc(-n2cc(CN3CCN(c4ccccc4)CC3)cn2)cc1
8100 | 11 | 850 | 2490 | 2100 | Clc1ccc(-n2cc(COCCN3CCN(c4ccccc4)CC3)cn2)cc1
2800 | 28 | 400 | 650 | 2800 | Clc1ccc(-n2cc(COCCCN3CCN(c4ccccc4)CC3)cn2)cc1
